TCR-CD3 inh: blocks the human TCR-CD3 interaction | TAMRA-labeled TCR probe fluorescence, biochemical | inhibition, % at 9.4 µM | 360,000 tested, 0.37% active;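 also: recombinant mutant TCR 2C K166C tagged with TAMRA read by polarization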
PABP polyA inh: blocks human PABP binding to poly(A) RNA; P11940; fluorescence polarization; calls only at 35 µM; 290,000 tested, 1% active; AID 2014; call rule not given here;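 also: calls also rest on retests at 20 µM and on dose response follow-up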
eIF4H inh: inhibitors of RNA binding by human eIF4H | Q15056 | eIF4H fluorescence polarization binding assay | inhibition, % at 35 µM | 290,000 tested, 0.94% active; call rule not given here;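 also: calls also rest on retests at 20 µM and on dose response follow-up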
MLLE-PAM2 inh: blocks PAM2 peptide binding to the PABP1 MLLE domain; P11940; GST-MLLE / FITC-PAM2 fluorescence polarization; inhibition, % at 20 µM; 360,000 tested, 0.36% active; AID 588489; in the data active = inhibition above about 35%, passing the limit was not always enough
RBBP9 inh: blocks human serine hydrolase RBBP9 | inhibition, % at 7.94 µM | recombinant RBBP9, FP-Rh probe fluorescence polarization | 220,000 tested, 0.2% active | O75884;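 active = inhibition above the campaign mean of all tested compounds plus 3 SD, cut at about 14% in these data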
Target sequence (O75884 whole entry, looked up): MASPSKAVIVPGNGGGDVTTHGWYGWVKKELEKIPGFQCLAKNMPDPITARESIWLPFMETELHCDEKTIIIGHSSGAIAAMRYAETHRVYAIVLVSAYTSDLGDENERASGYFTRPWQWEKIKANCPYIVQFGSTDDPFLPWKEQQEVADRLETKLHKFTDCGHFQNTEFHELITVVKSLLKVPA
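Test system: recombinant human RBBP9. Quantity: 2.5 µM RBBP9 dispensing solution, before mixing. Detection: FP readout at 525/598 nm. Reagent: Serine-hydrolase probe FP-Rh, 375 nM pre-mixing. Measure: % inhibition. Control set: DMSO-treated enzyme wells and wells lacking RBBP9. Buffer or medium: Tris-NaCl-Pluronic buffer, pH 8.0. Times: preincubation 30 min plus labeling 45 min at 25 °C.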
RBBP9 inh conf: human RBBP9 inhibition, confirmation; shares compounds with RBBP9 inh; recombinant RBBP9, FP-Rh probe fluorescence polarization; inhibition, % at 7.94 µM; 410 tested, 36% active; AID 1537;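 active = inhibition above the hit cutoff derived for the primary screen, cut at about 15% in these data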
BSA TAMRA ctr: interferes with TAMRA-BSA probe, flagging TCR-CD3 hits. shares compounds with TCR-CD3 inh. TAMRA-labeled BSA probe fluorescence counterscreen. 1,200 tested, 10% active. inhibition, % at 9.4 µM; in the data active = inhibition above about 23%
TCR-CD3 conf: confirmation of human TCR-CD3 interaction inhibitors | 1,200 tested, 48% active | shares compounds with TCR-CD3 inh | AID 652036 | TAMRA-labeled TCR probe fluorescence binding assay | inhibition, % at 9.4 µM
Numbers stand for hits; . = inactive; ? = inconclusive; / = no result shown; + = active, no number. Most compounds without a hit are left out; they make up all but 1.6% or so of the library. Rule as the data show it, unless noted: active = inhibition above about 19%; inactive = the rest.

SMILES	TCR-CD3 inh	PABP polyA inh	eIF4H inh	MLLE-PAM2 inh	RBBP9 inh	BSA TAMRA ctr	TCR-CD3 conf	others
CC(=O)C(=Nc1ccc(Cl)cc1Cl)NNc1cccc(Cl)c1	.	.	.	.	32	/	/	RBBP9 inh conf=.
CCCCCCCCN1C(=O)[C@@H](CC(=O)NCc2ccc(OC)c(OC)c2)C[C@@]2(C(=O)OC)C1=C[C@H](C(C)(C)C)O[C@@H]2C	.	/	/	/	/	/	/
COc1ccc2nc(SCC(N)=O)cc(C)c2c1	.	.	.	.	.	/	/
N#Cc1c(SCC(=O)Nc2nccs2)sc2c(O)cc(=O)[nH]c12	19.8	+	68.4	.	/	.	.
COCc1cc(N2CCNC[C@@H]2C)ccc1N1CCS(=O)(=O)CC1	.	/	/	/	/	/	/
O=c1oc2c(-c3ccc([N+](=O)[O-])cc3)cc(O)cc2s1	.	.	.	.	43	/	/	RBBP9 inh conf=.
O=C(N/N=C/c1cn(Cc2cccc(F)c2)c2ccccc12)c1cc(O)cc(O)c1	47	+	100	.	/	.	27
Cc1ccc(C)c(NC(=O)NNC(=O)c2cc3ccccc3cc2O)c1	22	.	.	.	/	.	.
O=Nc1c(-c2cccc([N+](=O)[O-])c2)nc2ncccn12	.	.	.	.	21	/	/	RBBP9 inh conf=24
COC(=O)C1CCN(C(=O)c2cc(-c3ccco3)nc3ccccc23)CC1	27	/	/	.	/	.	31
Cc1c(Br)c(O)c(Br)c2sc(=O)oc12	25	.	.	.	25	.	.	RBBP9 inh conf=38
O=C(OCC(=O)N1CCN(C(=O)c2ccco2)CC1)c1ccccc1OCc1ccc(Cl)cc1	.	.	.	.	20	/	/	RBBP9 inh conf=.
COCCN1C(=O)[C@H]2C[C@@]13O[C@H](c1ccccn1)N=C3CC1c3ccccc3C[C@@]12C (stereo not given in full)	.	/	/	/	/	/	/
Cc1cccc(OCCCC(=O)Nc2ccc(N(C)C)cc2)c1	.	.	.	.	18	/	/	RBBP9 inh conf=26
Cn1c(=O)c(NCCc2ccccc2)c2c3c(cccc31)C(=O)c1ccccc1-2	+	+	128	.	109	+	+	RBBP9 inh conf=144
Cc1ccccc1NC(=O)/C(C#N)=C\c1cccnc1	.	.	.	.	.	/	/
CCCCCCCCN1C(=O)[C@@H](CC(=O)NCCCOC)C[C@@]2(C(=O)OC)C1=C[C@H](C1CCCC1)O[C@@H]2C	.	/	/	/	/	/	/
C[C@H]1[C@H](c2ccccc2)Oc2cccc(NCCc3ccccc3)c2S(=O)(=O)N1Cc1cccc(F)c1	.	/	/	/	/	/	/
Cc1nn(C)c(C(=O)N/N=C/c2ccc(Br)cc2)c1Cl	21.4	.	.	.	.	.	.
O=C(Nc1ccc2ncccc2c1)c1ccccc1	.	/	/	.	/	/	/
CC(C)N=c1scc(-c2ccco2)n1/N=C/c1ccc(O)c(O)c1	.	.	.	.	.	/	/
CC/C(=C\C(=O)c1ccncc1)Nc1ccc(O)cc1	51	.	.	.	47	/	/	RBBP9 inh conf=.
Cc1c(C(=O)O)sc(S(=O)(=O)N2CCNCC2)c1C(=O)O	.	.	.	/	19	/	/	RBBP9 inh conf=.
Cc1ccc(NC(=S)NNC(=O)c2ccccc2O)c(C)c1	41	.	.	.	.	.	32
CCNc1ccc2noc3c2c1C(=O)c1ccccc1-3	126	.	?	.	28	+	187	RBBP9 inh conf=.
SMILES	TCR-CD3 inh	PABP polyA inh	eIF4H inh	MLLE-PAM2 inh	RBBP9 inh	BSA TAMRA ctr	TCR-CD3 conf	others
COC(=O)[C@]12C[C@H](CC(=O)N3CCCC3)C(=O)N(Cc3ccccc3)C1=C[C@H](C(C)(C)C)O[C@@H]2C	.	/	/	/	/	/	/
C[C@@H]1CN([C@@H](C)CO)C(=O)CCCn2cc(nn2)CO[C@H]1CN(C)C(=O)CCC(F)(F)F	.	/	/	/	/	/	/
c1csc(C2Nc3cccc4cccc(c34)N2)c1	.	?	?	41	30	/	/	RBBP9 inh conf=45
Cc1cc(NC(=O)Cc2cn(C)c3ccccc23)ccc1Nc1cccnc1	.	/	/	/	/	/	/
CC(C)C1Nc2c(O)cc(Cl)c([N+](=O)[O-])c2C2C=CCC21 (stereo not given)	20	.	.	.	.	.	.
C[C@H]1CN([C@@H](C)CO)C(=O)CCCn2cc(nn2)CO[C@@H]1CN(C)S(=O)(=O)c1ccccc1F	.	/	/	/	/	/	/
O=C(C(=O)N1CCN(C(=O)c2cc(C(F)(F)F)cc(C(F)(F)F)c2)CC1)c1cccc(C(F)(F)F)c1	.	/	/	/	/	/	/
Cc1ccnc(NC(=O)CCCc2ccccc2)c1	.	.	.	.	.	/	/
Cc1cc(C)cc(-n2c(SC(C)C(=O)NCc3ccc4c(c3)OCO4)nc3ccccc3c2=O)c1 (stereo not given)	.	.	.	.	21	/	/	RBBP9 inh conf=.
O=C(Nc1ccc(Cl)c(Cl)c1)O/N=C/c1ccncc1	41.8	.	.	.	.	.	19.7
Cc1cc(C)nc(SCc2ccc(C(=O)O)o2)n1	.	.	.	.	15	/	/	RBBP9 inh conf=.
O=C(NCCc1cccc(Cl)c1)c1ccc(Cl)c([N+](=O)[O-])c1	30.4	.	.	.	.	.	.
CC(=O)C1=C(C)NC(SCC(=O)c2cc(Cl)ccc2Cl)=C(C#N)C1c1ccco1 (stereo not given)	.	.	.	.	.	/	/
Cc1[nH]c2ccccc2c1CC(=O)Nc1ccc(N(C)c2cccnc2)c(-c2cccc(Cl)c2)c1	.	/	/	/	/	/	/
CCOC(=O)[C@]12CCCC=C1N(Cc1ccco1)C(=O)[C@H](CC(=O)NCc1cccs1)C2	.	/	/	/	/	/	/
CCCN1C(=O)S/C(=C/c2ccc(N3CCOCC3)o2)C1=O	.	.	.	.	14	/	/	RBBP9 inh conf=.
Cn1c(=O)c2c(c3ccccc31)OC(C)(C)C=C2	.	/	/	/	/	/	/
O=C(CSc1ccc(-c2ccco2)nn1)NCc1ccc(F)cc1	.	.	.	.	.	/	/
Cc1cnc(C=NNC(N)=S)c2cccc(N)c12	29	/	/	43	/	.	.
COC(=O)COc1cccc2c(=O)n(CC(=O)NCCc3ccccc3)ccc12	.	.	.	.	18	/	/	RBBP9 inh conf=.
CN=c1scc(-c2cccs2)n1/N=C/c1ccc(O)c(O)c1O	28	/	/	.	32	.	23	RBBP9 inh conf=83
CC(=O)c1cccc(NC(=O)C(OC(=O)c2cccc(S(=O)(=O)N(C)c3ccccc3)c2)c2ccccc2)c1 (stereo not given)	31	.	.	.	.	.	32
CCOP(=O)(OCC)C(NC(=O)Nc1ccc(C)cc1)C(N)=O (stereo not given)	.	.	.	.	.	/	/
O=C(O)c1cc(Cl)ccc1-c1ccc(/C=C/c2cc(C(F)(F)F)[nH]c(=O)n2)o1	19.0	?	?	.	.	.	.
NNC(=O)c1oc2nc(-c3ccco3)cc(-c3ccco3)c2c1N	25	?	?	.	.	.	.
COC(=O)[C@]12C[C@H](CC(=O)NCc3cccs3)C(=O)N(Cc3ccccc3)C1=C[C@H](C(C)C)O[C@@H]2C1CC1	.	/	/	/	/	/	/
CC1=NN(c2ccccc2)C(=O)C1C=Nc1ccc(N(C)C)cc1 (stereo not given)	23	.	.	.	19	.	.	RBBP9 inh conf=15
COc1cccc(/C=C/C(=O)OC(C)C(=O)Nc2c(C)n(C)n(-c3ccccc3)c2=O)c1 (stereo not given)	.	.	.	.	.	/	/
O=C1CC(N(O)c2ccccc2)C(=O)N1c1ccc(Cl)c(Cl)c1 (stereo not given)	24	.	.	.	.	.	.

Source: PubChem BioAssay
